# Results collected from several papers.
# Lines come from different studies, so protocols differ.
SMILES,target or system,test,test system,conditions,quantity,value
CCCCCNC[C@H](O)c1cc(Cl)cc2c1-c1ccc(Cl)cc1C2,HepG2,cell growth or viability,,48 h,CC50,6.3 µM
CC[S+]([O-])c1nc(-c2cccc(OCc3ccccc3)c2)cc(C(F)(F)F)n1 (centres unmarked),HEK-293T,"cell growth or viability, ATP luminescence",,24 h,CC50,20 µM
CCN1CCN(Cc2ccc(NC(=O)c3ccc(C)c(NC(=O)c4cncc(-c5cccs5)c4)c3)cc2C(F)(F)F)CC1,,,"mouse, plasma","intraperitoneal, 20 mg/kg, single dose",MRT,3.52 h
CCOc1ccc(N(C)S(=O)(=O)c2cc(Cl)sc2C(=O)Nc2cc(Cl)cc(C(=O)O)c2)cc1OC,,,"male C57BL/6 mouse, brain","intraperitoneal, 10 mg/kg",MRT(0-inf),0.854 h
C=CS(=O)(=O)c1ccc(Nc2nc(OCC3CCCCC3)c3nc[nH]c3n2)cc1,,,"male BALB/c mouse, plasma","intraperitoneal, 20 mg/kg, single dose",MRT(0-t),2.26 h
CCS(=O)(=O)c1nc(C)cc(-c2ccccc2)n1,HEK-293T,"cell growth or viability, ATP luminescence",,24 h,CC50,> 60 µM
CCCCCCCCNCC(O)c1cc(Cl)cc2c1-c1ccc(Cl)cc1C2 (racemic),HepG2,cell growth or viability,,48 h,CC50,5.9 µM
CC(=O)O[C@@]12CO[C@@H]1C[C@H](O)[C@@]1(C)C(=O)[C@H](O)C3=C(C)[C@@H](OC(=O)[C@H](O)[C@@H](NC(=O)OC(C)(C)C)c4ccccc4)C[C@@](O)([C@@H](OC(=O)c4ccccc4)[C@H]21)C3(C)C,,,"male Kunming mouse, lung","oral, 20 mg/kg",MRT,1.8 h
